# Assay results reported in ChEMBL document CHEMBL3877243, “Synthesis and biological evaluation of novel pentacyclic triterpene α-cyclodextrin conjugates as HCV entry inhibitors” (Eur J Med Chem, 2016).
# The source made the active and inactive calls. The rule behind the calls is not given here.
# What was measured:
# [1] = Aqueous solubility of the compound at room temperature measured per 100 ml of solution; format: physicochemical; details: buffer
# [2] = Cytotoxicity against MDCK cells measured after 48 hrs by alamar blue assay; format: toxicity, cell-based, Canis lupus familiaris; details: dog
# Procedure, shortened: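 MDCK cells were seeded at 1 × 10⁴ per well and allowed to adhere for 16 h at 37 °C in 5% CO₂. Compounds were added at 0.1, 1, 10 and 100, in triplicate, against 1% DMSO controls, for 48 h. AlamarBlue was then added for 2 h and fluorescence read (ex 530, em 590 nm). Percent viability gave CC50.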
# [3] = Selectivity index, ratio of CC50 for MDCK cells to IC50 for HCV pseudoparticle expressing envelope protein E1 and E2 to; format: functional
# Procedure, shortened: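 SI = MDCK CC50 / HCVpp IC50. The IC50 came from HIV pNL4-3 luciferase pseudoparticles carrying HCV E1E2, made in 293T cells. Huh-7 cells (5 × 10³ per well, seeded 24 h earlier) were infected with compound present at 37 °C, and luciferase was read 3 days later. Inhibition was normalised to DMSO wells minus uninfected background. IC50 values are means of at least three independent determinations.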
# Hepatitis C virus [4] = assay: Antiviral activity against HCV pseudoparticle harboring HCV envelope protein E1 and E2 and HIV proviral DNA assessed as inhibition of pseudoparticle entry into human Huh7 cells at 5 uM measured after 3 days by luciferase reporter gene assay relative to control; format: functional, Hepacivirus hominis; details: Huh-7, 72 h
# Procedure, shortened: (§1)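 Huh-7 cells (5 × 10³/well) seeded 24 h, then infected with HCVpp or VSVGpp (HIV pNL4-3 luciferase backbone with HCV E1E2 or VSV G, made in 293T cells) with compound in 1% DMSO at 37 °C. Luciferase read 3 days post-infection. % inhibition = 100 − background-subtracted signal as % of DMSO wells. Duplicates, ≥3 repeats.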
# Hepatitis C virus [5] = assay: Antiviral activity against HCV pseudoparticle harboring HCV envelope protein E1 and E2 and HIV proviral DNA assessed as inhibition of pseudoparticle entry into human Huh7 cells measured after 3 days by luciferase reporter gene assay; format: functional, cell-based, Hepacivirus hominis; details: Huh-7, 72 h
# Procedure, shortened: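 Huh-7 cells infected with HCVpp with compound at six concentrations spanning the nanomolar range upward, 37 °C. Luciferase read 3 days post-infection, normalised to DMSO-only wells minus uninfected background. Each concentration in triplicate. IC50 is the mean of at least three independent determinations.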
# Hepatitis C virus [6] = assay: (§2) Antiviral activity against HCV pseudoparticle harboring HCV envelope protein E1, E2 and HIV proviral DNA infected in HuH7 cells assessed as reduction in viral infection at 10 uM preincubated cells with test compound for 3 hrs followed by viral infection measured after 72 hrs by luciferase reporter gene assay; format: functional, Hepacivirus hominis; details: Huh-7
# Procedure, shortened: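 Pre-treatment format: Huh-7 cells incubated 3 h at 37 °C with compound in DMEM/10% FBS, then washed to remove unbound compound. Cells were then infected with HCVpp at 37 °C for 72 h. Luciferase readout, normalised to 0.5% DMSO (final).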
# Hepatitis C virus [7] = assay: Antiviral activity against HCV pseudoparticle harboring HCV envelope protein E1, E2 and HIV proviral DNA infected in HuH7 cells assessed as reduction in viral infection at 10 uM incubated with virus and compound for 3 hrs by luciferase reporter gene assay; format: functional, Hepacivirus hominis; details: Huh-7, 3 h
# Procedure, shortened: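 Pre-binding format: Huh-7 cells incubated with compound plus HCVpp at 4 °C for 3 h to allow virus binding. Readout is a luciferase pseudovirus-entry signal, normalised to 0.5% DMSO (final). An anti-CD81 antibody served as positive control.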
# Hepatitis C virus [8] = assay: Antiviral activity against HCV pseudoparticle harboring HCV envelope protein E1, E2 and HIV proviral DNA infected in HuH7 cells assessed as reduction in viral infection at 10 uM pretreated with virus for 6 hrs followed by compound addition measured after 72 hrs by luciferase reporter gene assay; format: functional, Hepacivirus hominis; details: Huh-7
# Procedure, shortened: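 Post-entry format: Huh-7 cells incubated with HCVpp at 37 °C for 6 h to allow entry but not reverse transcription, then washed. Compound added at 37 °C for a further 72 h. Luciferase readout, normalised to 0.5% DMSO (final).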
# Hepatitis C virus [9] = assay: as §2, with “preincubated viral particle with” for “preincubated”, “cells” for “cells with test compound”, “by test compound addition” for “by viral infection”; format: functional, Hepacivirus hominis; details: Huh-7
# Procedure, shortened: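 Post-binding format: Huh-7 cells incubated with HCVpp at 4 °C for 3 h, then washed thoroughly to remove unbound virus. Cells were then exposed to compound at 37 °C for 72 h. Luciferase readout, normalised to 0.5% DMSO (final).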
# [10] = Aqueous solubility of the compound by HPLC method; format: physicochemical; details: buffer
# [11] = tested on: Vesicular stomatitis virus; assay: Antiviral activity against VSV pseudoparticle harboring VSV G protein and HIV proviral DNA assessed as inhibition of pseudoparticle entry into human Huh7 cells measured after 3 days by luciferase reporter gene assay; format: functional, cell-based; details: Huh-7; procedure, shortened: as §1
# [12] = Aqueous solubility of the compound at 100 ug/ml incubated for 1 hr; format: physicochemical; details: buffer
compound,measurement,setting,value
OC[C@H]1O[C@@H]2O[C@H]3[C@H](O)[C@@H](O)[C@@H](O[C@H]4[C@H](O)[C@@H](O)[C@@H](O[C@H]5[C@H](O)[C@@H](O)[C@@H](O[C@H]6[C@H](O)[C@@H](O)[C@@H](O[C@H]7[C@H](O)[C@@H](O)[C@@H](O[C@H]1[C@H](O)[C@H]2O)O[C@@H]7CO)O[C@@H]6CO)O[C@@H]5CO)O[C@@H]4CO)O[C@@H]3CO [ALFADEX],solubility,[1],14.5 g
CC(=O)OC[C@H]1O[C@@H]2O[C@H]3[C@H](OC(C)=O)[C@@H](OC(C)=O)[C@@H](O[C@H]4[C@H](OC(C)=O)[C@@H](OC(C)=O)[C@@H](O[C@H]5[C@H](OC(C)=O)[C@@H](OC(C)=O)[C@@H](O[C@H]6[C@H](OC(C)=O)[C@@H](OC(C)=O)[C@@H](O[C@H]7[C@H](OC(C)=O)[C@@H](OC(C)=O)[C@@H](O[C@H]1[C@H](OC(C)=O)[C@H]2OC(C)=O)O[C@@H]7COC(C)=O)O[C@@H]6COC(C)=O)O[C@@H]5Cn1cc(CNC(=O)[C@]25CCC(C)(C)C[C@@H]2C2=CC[C@@H]6[C@@]7(C)CC[C@H](O)C(C)(C)[C@@H]7CC[C@@]6(C)[C@]2(C)C[C@H]5O)nn1)O[C@@H]4COC(C)=O)O[C@@H]3COC(C)=O,CC50 at 48 h,[2],> 100 µM
same,Ratio CC50/IC50,[3],>85
same,inhibition at 5 µM,Hepatitis C virus [4],80%
same,IC50,Hepatitis C virus [5],1.18 µM
same,inhibition at 10 µM,Hepatitis C virus [6],10 to 30%
same,inhibition at 10 µM,Hepatitis C virus [7],10 to 30%
same,inhibition at 10 µM,Hepatitis C virus [8],10 to 30%
same,inhibition at 10 µM,Hepatitis C virus [9],> 90%
CC1(C)CC[C@]2(C(=O)O)CC[C@]3(C)C(=CC[C@@H]4[C@@]5(C)CC[C@H](O)C(C)(C)[C@@H]5CC[C@]43C)[C@@H]2C1 [OLEANOLIC_ACID],solubility,[10],0.05 µg/mL
C=C(C)[C@@H]1CC[C@]2(C(=O)NCc3cn(C[C@H]4O[C@@H]5O[C@H]6[C@H](O)[C@@H](O)[C@@H](O[C@H]7[C@H](O)[C@@H](O)[C@@H](O[C@H]8[C@H](O)[C@@H](O)[C@@H](O[C@H]9[C@H](O)[C@@H](O)[C@@H](O[C@H]%10[C@H](O)[C@@H](O)[C@@H](O[C@H]4[C@H](O)[C@H]5O)O[C@@H]%10CO)O[C@@H]9CO)O[C@@H]8CO)O[C@@H]7CO)O[C@@H]6CO)nn3)CC[C@]3(C)[C@H](CC[C@@H]4[C@@]5(C)CC[C@H](O)C(C)(C)[C@@H]5CC[C@]43C)[C@@H]12,inhibition at 5 µM,Hepatitis C virus [4],60%
same,inhibition,[11],Active
C=C(C)[C@@H]1CC[C@]2(C(=O)O)CC[C@]3(C)[C@H](CC[C@@H]4[C@@]5(C)CC[C@H](O)C(C)(C)[C@@H]5CC[C@]43C)[C@@H]12 [BETULINIC ACID],solubility at 1 h,[12],0.02 µg/mL
CC1(C)CC[C@]2(C(=O)NCc3cn(C[C@H]4O[C@@H]5O[C@H]6[C@H](O)[C@@H](O)[C@@H](O[C@H]7[C@H](O)[C@@H](O)[C@@H](O[C@H]8[C@H](O)[C@@H](O)[C@@H](O[C@H]9[C@H](O)[C@@H](O)[C@@H](O[C@H]%10[C@H](O)[C@@H](O)[C@@H](O[C@H]4[C@H](O)[C@H]5O)O[C@@H]%10CO)O[C@@H]9CO)O[C@@H]8CO)O[C@@H]7CO)O[C@@H]6CO)nn3)[C@H](O)C[C@]3(C)C(=CC[C@@H]4[C@@]5(C)CC[C@H](O)C(C)(C)[C@@H]5CC[C@]43C)[C@H]2C1,CC50 at 48 h,[2],> 100 µM
same,Ratio CC50/IC50,[3],>400
same,inhibition at 5 µM,Hepatitis C virus [4],95%
same,IC50,Hepatitis C virus [5],0.25 µM
same,inhibition at 10 µM,Hepatitis C virus [6],10 to 30%
same,inhibition at 10 µM,Hepatitis C virus [7],10 to 30%
same,inhibition at 10 µM,Hepatitis C virus [8],10 to 30%
same,inhibition at 10 µM,Hepatitis C virus [9],> 90%
CC1(C)CC[C@]2(C(=O)O)[C@H](O)C[C@]3(C)C(=CC[C@@H]4[C@@]5(C)CC[C@H](O)C(C)(C)[C@@H]5CC[C@]43C)[C@@H]2C1,CC50 at 48 h,[2],15.4 µM
same,Ratio CC50/IC50,[3],11
C=C(C)[C@@H]1CC[C@]2(C(=O)NCc3cn(C[C@H]4O[C@@H]5O[C@H]6[C@H](OC(C)=O)[C@@H](OC(C)=O)[C@@H](O[C@H]7[C@H](OC(C)=O)[C@@H](OC(C)=O)[C@@H](O[C@H]8[C@H](OC(C)=O)[C@@H](OC(C)=O)[C@@H](O[C@H]9[C@H](OC(C)=O)[C@@H](OC(C)=O)[C@@H](O[C@H]%10[C@H](OC(C)=O)[C@@H](OC(C)=O)[C@@H](O[C@H]4[C@H](OC(C)=O)[C@H]5OC(C)=O)O[C@@H]%10COC(C)=O)O[C@@H]9COC(C)=O)O[C@@H]8COC(C)=O)O[C@@H]7COC(C)=O)O[C@@H]6COC(C)=O)nn3)CC[C@]3(C)[C@H](CC[C@@H]4[C@@]5(C)CC[C@H](O)C(C)(C)[C@@H]5CC[C@]43C)[C@@H]12,inhibition at 5 µM,Hepatitis C virus [4],60%
same,inhibition,[11],Active
